# Measurements from the RNAGym collection of RNA variant scans (doi:10.1101/gad.245936.114).
# Fewer inactive variants are shown than the library holds.
# B1: tRNA (parent)
# chain: CUCUCGGUAGCCAAGUUGGUUUAAGGCGCAAGACUUUAAUUUAUCACUACGAAAUCUUGAGAUCGGGCGUUCGACUCGCCCCCGGGAGAUUUUUUCCUCGAGCAA
# Variants of: B1
# Assay: nonsense suppression (GFP-seq) (ratio to wild type); higher = more function; SUP4oc tRNA, yeast GFP reporter sort-seq
# Outline: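 Yeast carrying genome-integrated SUP4oc tRNA variants from a library with ~3% random mutations were grown in raffinose/galactose medium with 80 mg/L adenine. Each strain also carried a galactose-driven GFP ochre reporter and RFP. Cells were sorted into GFP/RFP bins, and each bin was Illumina-sequenced (phred ≥30). Nonsense suppression (GFPSEQ) is the bin median GFP/RFP, weighted by each variant's estimated cell share per bin, relative to wild-type SUP4oc; variants needed ≥100 reads and ≥30 cells.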
row,Variant,nonsense suppression
1,G78U,0.63
2,G78A,0.775
3,G78C,0.202
4,G84C G85C,0.0289
5,U76A C80U,0.0419
6,C83U G84U,0.027
7,G73A A89C,0.0768
8,G67A U71C A89C,≤ 0.026
9,C75A A87G,0.839
10,G67C C79G,1.03
11,U63G A87U,0.0518
12,C79U G86C,0.0687
13,G67A G78U,0.0411
14,G84A G88U,≤ 0.026
15,U63C C82U,0.449
16,C64G C72U,≤ 0.026
17,G73A G85U,0.285
18,G73A G85A,1.03
19,U63A C75G,1.13
20,G69C C77G,≤ 0.026
21,G66A G78A,0.0402
22,U63A G85U,0.23
23,U63A G85A,1.09
24,U63G G67A,0.0444

row,Variant,nonsense suppression
1,G73A G88A,0.0281
2,G73A G88U,0.0757
3,G86C,≤ 0.026
4,G86U,≤ 0.026
5,U76A C77A,≤ 0.026
6,C79A G84C,≤ 0.026
7,G78C G84U,0.0271
8,G67A C75A C79A,0.203
9,A74G G78C G86C,≤ 0.026
10,C75G G78C,0.361
11,U71C C77G G84A,≤ 0.026
12,C68A C77A,≤ 0.026
13,U63G U71C,0.028
14,U76C,1
15,U76A,≤ 0.026
16,A74G G78U,0.0279
17,A74G G78C,0.0343
18,A74C C79U,0.037
19,C75G,1.04
20,C75U,0.972
21,C75A,0.996
22,G78A C82A,0.0338
23,G78A C82G,0.0423
24,C81A A87U,≤ 0.026

row,Variant,nonsense suppression
1,U63A C82U,0.178
2,U63G G73A,0.189
3,G78A C83U,0.0266
4,G78A C83A,≤ 0.026
5,G66C G85A,≤ 0.026
6,U76C G78C,0.118
7,U76C G78U,0.0507
8,U76C G78A,0.0382
9,C68U U70C,0.0321
10,C80G G84A,≤ 0.026
11,G67A U76G G78A,≤ 0.026
12,U63G A89G,0.0674
13,G73A U76A,0.0803
14,G73A U76C,0.682
15,C81A A89C,≤ 0.026
16,G78U C83A,0.0425
17,G65C U76A,≤ 0.026
18,G69C G88U,≤ 0.026
19,U63C C68U,0.228
20,U63A G78A,0.06
21,C81G G88A,≤ 0.026
22,U70A U76G,0.183
23,G73A A87U,0.0409
24,G67A G85U,0.0862

row,Variant,nonsense suppression
1,G66C C82U,≤ 0.026
2,G73A G84C,0.361
3,G73A G84A,0.191
4,U63G C72U,0.0334
5,G66U C79A,≤ 0.026
6,C79U,0.879
7,A62U U63C,≤ 0.026
8,G69U U71G,≤ 0.026
9,G65U G86A,≤ 0.026
10,G78A G86A G88C,≤ 0.026
11,G69A C82G,≤ 0.026
12,G65U G67A,≤ 0.026
13,C72G G88U,≤ 0.026
14,G66A C75U,0.368
15,G66A C75A,1.18
16,U63G,1.14
17,U63C,1.05
18,U63A,1.05
19,G85C A89C,≤ 0.026
20,G86U A87U,≤ 0.026
21,C75G G85U,1.12
22,C75G G85C,0.191
23,U63G G66U G84A,≤ 0.026
24,U63G C82U,0.0882

row,Variant,nonsense suppression
1,A74G C83G,≤ 0.026
2,U63C G85A,1.06
3,C83U,0.535
4,G67A U76A G85U,≤ 0.026
5,A74G C75A G86C,≤ 0.026
6,G67U C79G,0.768
7,G65U G85A,≤ 0.026
8,C64G U70C G84U,≤ 0.026
9,C82U G85A,0.99
10,U63G G78U,0.0445
11,U63G G78A,0.0891
12,G85U G88A,0.0446
13,G66A C72G,≤ 0.026
14,G67A C75G,0.194
15,C81U G84A,0.0642
16,C81U G84U,0.065
17,C83U A87G,0.0621
18,C83U A87U,≤ 0.026
19,A62U U71G,≤ 0.026
20,C80U G88A,0.0263
21,C80U G84A,0.125
22,G66C G69C G73C G84C,≤ 0.026
23,U70G C75U,≤ 0.026
24,U63G C80U,≤ 0.026

row,Variant,nonsense suppression
1,C82U,1.05
2,C72U G78A,0.0322
3,G85U,1.12
4,G85A,0.982
5,G85C,0.163
6,C75A G85A,1.05
7,C75G G78C C83A,≤ 0.026
8,G85A A87G,1.18
9,G85A A87U,0.19
10,G65A G78C,≤ 0.026
11,G65A G78A,0.0493
12,G65C G66C U76C,0.793
13,U63C G73A,0.11
14,U76A C82U,≤ 0.026
15,G78U G84A,0.0428
16,G66C G78A,0.0452
17,A87G,1.16
18,U63A C75G U76C,1.19
19,G78A C79G,0.0629
20,U71G C77A C79U A87U,≤ 0.026
